Source: ChEMBL document CHEMBL5154669, “G-Quadruplex DNA as a Target in Pathogenic Bacteria: Efficacy of an Extended Naphthalene Diimide Ligand and Its Mode of Action” (J Med Chem, 2022)

Legend:
Enterobacter cloacae [1] = experiment: Antibacterial activity against Enterobacter cloacae LMG 02783 assessed as inhibition of bacterial growth incubated for 20 hrs by CLSI based broth microdilution method; format: functional
Outline: (§1)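 Broth microdilution in cation-adjusted Mueller-Hinton broth following CLSI guidelines. DMSO stocks were at 10 mM; compounds were twofold serially diluted over 128 to 2 μM. The inoculum was at 5 × 10⁵, prepared from colonies grown 20 h at 37 °C and adjusted to 0.5 McFarland. Plates ran 20 h at 37 °C with OD600 read-out. MIC was the lowest concentration inhibiting visible growth, in triplicate.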

Acinetobacter baumannii [2] = experiment: Antibacterial activity against Acinetobacter baumannii LMG 01041 assessed as inhibition of bacterial growth incubated for 20 hrs by CLSI based broth microdilution method; format: functional; outline: as §1
Escherichia coli [3] = experiment: Antibacterial activity against Escherichia coli LMG 8223 assessed as inhibition of bacterial growth incubated for 20 hrs by CLSI based broth microdilution method; format: functional; outline: as §1
Klebsiella pneumoniae [4] = experiment: Antibacterial activity against Klebsiella pneumoniae LMG 20218 assessed as inhibition of bacterial growth incubated for 20 hrs by CLSI based broth microdilution method; format: functional; outline: as §1
Salmonella enterica [5] = experiment: Antibacterial activity against Salmonella enterica LMG 07233 assessed as inhibition of bacterial growth incubated for 20 hrs by CLSI based broth microdilution method; format: functional; outline: as §1
Bacillus cereus [6] = experiment: Antibacterial activity against Bacillus cereus ATCC 10987 assessed as inhibition of bacterial growth incubated for 20 hrs by CLSI based broth microdilution method; format: functional; outline: as §1
Enterococcus faecalis = experiment: Antibacterial activity against Enterococcus faecalis LMG 08222 assessed as inhibition of bacterial growth incubated for 20 hrs by CLSI based broth microdilution method; format: functional; outline: as §1
Enterococcus faecium [7] = experiment: Antibacterial activity against Enterococcus faecium LMG 16003 assessed as inhibition of bacterial growth incubated for 20 hrs by CLSI based broth microdilution method; format: functional; outline: as §1
Staphylococcus aureus [8] = experiment: Antibacterial activity against Staphylococcus aureus LMG 10147 assessed as inhibition of bacterial growth incubated for 20 hrs by CLSI based broth microdilution method; format: functional; outline: as §1
[9] = system: Staphylococcus epidermidis; experiment: Antibacterial activity against Staphylococcus epidermidis Tu3298 assessed as inhibition of bacterial growth incubated for 20 hrs by CLSI based broth microdilution method; format: functional; outline: as §1
Acinetobacter baumannii [10] = experiment: Bacteriostatic activity against Acinetobacter baumannii LMG 01041 assessed as inhibition of bacterial growth; format: functional
Outline: (§2)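 A standard MIC plate (128–2 μM, cMHB, 20 h, 37 °C) was read at OD600. Each well then seeded at 10% a fresh compound-free cMHB plate, grown another 20 h at 37 °C and read at OD600. No growth at the same concentration in both plates counted as bactericidal. Growth above the MIC counted as bacteriostatic. Done in triplicate.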

Enterobacter cloacae [11] = experiment: Bactericidal activity against Enterobacter cloacae LMG 02783 assessed as inhibition of bacterial growth; format: functional; outline: as §2
Escherichia coli [12] = experiment: Bactericidal against Escherichia coli LMG 8223 assessed as inhibition of bacterial growth; format: functional; outline: as §2
Klebsiella pneumoniae [13] = experiment: Bactericidal activity against Klebsiella pneumoniae LMG 20218 assessed as inhibition of bacterial growth; format: functional; outline: as §2
Pseudomonas aeruginosa = experiment: Bactericidal activity against Pseudomonas aeruginosa LMG 6395 assessed as inhibition of bacterial growth; format: functional; outline: as §2
Salmonella enterica [14] = experiment: Bacteriostatic activity against Salmonella enterica LMG 07233 assessed as inhibition of bacterial growth; format: functional; outline: as §2
Bacillus cereus [15] = experiment: Bacteriostatic activity against Bacillus cereus ATCC 10987 assessed as inhibition of bacterial growth; format: functional; outline: as §2
Enterococcus faecium [16] = experiment: Bacteriostatic activity against Enterococcus faecium LMG 16003 assessed as inhibition of bacterial growth; format: functional; outline: as §2
Staphylococcus aureus [17] = experiment: Bacteriostatic activity against Staphylococcus aureus LMG 8224 assessed as inhibition of bacterial growth; format: functional; outline: as §2
DNA [18] = experiment: Stabilization of Staphylococcus aureus in G-quadruplex DNA GGA AGG AGG GGT GAC AGG G assessed as change in melting temperature at 10 uM incubated for 16 hrs by […]; format: nucleic-acid assay
Outline: (§3)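 Readout was CD melting, not FRET: 2.5 μM oligonucleotide in 10 mM lithium cacodylate pH 7.4 with KCl set per sequence (initial Tm 60-70 °C). Annealed 95 °C 5 min, cooled to room temperature over 4 h, then ligand 10 μM (4 equiv) equilibrated 16 h at 20 °C. Ellipticity at 260 nm tracked every 0.1 °C, 20-95 °C at 5 °C/min; Tm by van't Hoff two-state fit.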

DNA [19] = experiment: Stabilization of Staphylococcus aureus in G Quadruplex DNA GGGGCTAATTGGGGCTGGTGG assessed as melting at 10 uM incubated for 16 hrs temperature by […]; format: nucleic-acid assay; outline: as §3
DNA [20] = experiment: Stabilization of Escherichia coli in G-quadruplex DNA GGT GGG GAG GGG TAA GGG G assessed as melting temperature at 10 uM incubated for 16 hrs by […]; format: nucleic-acid assay; outline: as §3
DNA [21] = experiment: Stabilization of Escherichia coli in G-quadruplex DNA GGG GCG GGG TGG GTT GG assessed as melting temperature at 10 uM incubated for 16 hrs by FRET method; format: nucleic-acid assay
Escherichia coli [22] = experiment: Antibacterial activity against Escherichia coli LMG 8223 infected in Galleria mellonella assessed as survival at 5 to 10 mg/kg after 5 days; format: functional; settings: dose 5-10 mg/kg, time 5 day
Outline: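 Larvae, 20 per group, were infected with 10 µL of saline-washed bacteria into the left proleg: E. coli at 10⁶ CFU/worm and S. aureus at 10⁵ CFU/worm. After 1 h at 37 °C, the compound (5 or 10 mg/kg) was injected into the last right proleg. Controls were meropenem 5 mg/kg (E. coli), rifampicin 10 mg/kg (S. aureus) and NaCl 0.9%. Mortality was followed over 5 d at 37 °C.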

[23] = Toxicity against Galleria mellonella assessed as survival at 5 to 128 mg/kg measured after 5 days; format: organism-based; settings: in vivo, dose 5-128 mg/kg, time 5 day, read-out: Activity
Outline: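 For uninfected larvae, 20 per treatment, 10 µL was injected into the hemocoel through the last left proleg to give 8, 16, 32, 64 or 128 mg/kg. NaCl 0.9% served as the negative control. Larvae were held at 37 °C for 5 d, with mortality recorded daily.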

Bacillus cereus [24] = experiment: Antibacterial activity against Bacillus cereus ATCC 10987; format: functional, organism-based; settings: DDE = dose-dependent effect
Outline: (§4)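 Cultures were inoculated at 2% and grown at 37 °C, with OD600 read every 5 min for 8 h. NDI-10 was added at exponential-phase onset (~3 h). Concentrations were 32, 16, 8 and 4 μM for E. coli, and 16, 8, 4 and […] μM for the Gram-positive strains.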

Enterococcus faecium [25] = experiment: Antibacterial activity against Enterococcus faecium LMG 16003; format: functional, organism-based; settings: DDE = dose-dependent effect; outline: as §4
Escherichia coli [26] = experiment: Antimicrobial activity against Escherichia coli LMG 8223 assessed as inhibition of bacterial growth in presence of D11 incubated for 20 hrs; settings: LMG 8223, 20 h
Staphylococcus aureus [27] = experiment: Antimicrobial activity against Staphylococcus aureus LMG 8224 assessed as inhibition of bacterial growth in presence of D11 incubated for 20 hrs; settings: LMG 8224, 20 h
Klebsiella pneumoniae [28] = experiment: Antimicrobial activity against Klebsiella pneumoniae LMG 20218 assessed as inhibition of bacterial growth in presence of D11 incubated for 20 hrs; settings: LMG 20218, 20 h

CN(C)CCCn1c(=O)c2ccc3c(=O)n(CCCN(C)C)c(=O)c4c5[nH]c6ccccc6[nH]c5c(c1=O)c2c34.O=C(O)C(F)(F)F.O=C(O)C(F)(F)F
MIC (Enterobacter cloacae [1]): 8 µM | MIC (Acinetobacter baumannii [2]): 64 µM | MIC (Escherichia coli [3]): 16 µM | MIC (Klebsiella pneumoniae [4]): > 128 µM | MIC (Salmonella enterica [5]): 64 µM | MIC (Bacillus cereus [6]): 8 µM | MIC (Enterococcus faecalis): 8 µM | MIC (Enterococcus faecium [7]): 4 µM | MIC (Staphylococcus aureus [8]): 16 µM | MIC [9]: 16 µM | MIC (Acinetobacter baumannii [10]): 128 µM | MIC (Enterobacter cloacae [11]): 8 µM | MIC (Escherichia coli [12]): 16 µM | MIC (Klebsiella pneumoniae [13]): > 128 µM | MIC (Pseudomonas aeruginosa): 128 µM | MIC (Salmonella enterica [14]): 128 µM | MIC (Bacillus cereus [15]): 64 µM | MIC (Enterococcus faecium [16]): 32 µM | MIC (Staphylococcus aureus [17]): 128 µM | ΔTm (DNA [18]): > 30.8 °C | Tm (DNA [19]): 88.3 °C | Tm (DNA [20]): 91 °C | Tm (DNA [21]): 82.5 °C | Activity (Escherichia coli [22]): 90% | survival at 120 h [23]: 65% | Activity (Bacillus cereus [24]): Dde | Activity (Enterococcus faecium [25]): Dde | MIC (Escherichia coli [26]): < 0.5 µM | MIC (Staphylococcus aureus [27]): 16 µM | MIC (Klebsiella pneumoniae [28]): 16 µM
